This is an account of results in ChEMBL document CHEMBL1140884, “Oligodeoxyribonucleotide-based antagonists for Toll-like receptors 7 and 9” (2009).

Molecules are shown by their SMILES. The source made the active and inactive calls. The calls are words filed in the database; no cut-off is given here.

Assay [1] deals with T1, Toll-like receptor 9 (Mus musculus) (UniProt Q9EQU3).
T1 sequence (whole entry): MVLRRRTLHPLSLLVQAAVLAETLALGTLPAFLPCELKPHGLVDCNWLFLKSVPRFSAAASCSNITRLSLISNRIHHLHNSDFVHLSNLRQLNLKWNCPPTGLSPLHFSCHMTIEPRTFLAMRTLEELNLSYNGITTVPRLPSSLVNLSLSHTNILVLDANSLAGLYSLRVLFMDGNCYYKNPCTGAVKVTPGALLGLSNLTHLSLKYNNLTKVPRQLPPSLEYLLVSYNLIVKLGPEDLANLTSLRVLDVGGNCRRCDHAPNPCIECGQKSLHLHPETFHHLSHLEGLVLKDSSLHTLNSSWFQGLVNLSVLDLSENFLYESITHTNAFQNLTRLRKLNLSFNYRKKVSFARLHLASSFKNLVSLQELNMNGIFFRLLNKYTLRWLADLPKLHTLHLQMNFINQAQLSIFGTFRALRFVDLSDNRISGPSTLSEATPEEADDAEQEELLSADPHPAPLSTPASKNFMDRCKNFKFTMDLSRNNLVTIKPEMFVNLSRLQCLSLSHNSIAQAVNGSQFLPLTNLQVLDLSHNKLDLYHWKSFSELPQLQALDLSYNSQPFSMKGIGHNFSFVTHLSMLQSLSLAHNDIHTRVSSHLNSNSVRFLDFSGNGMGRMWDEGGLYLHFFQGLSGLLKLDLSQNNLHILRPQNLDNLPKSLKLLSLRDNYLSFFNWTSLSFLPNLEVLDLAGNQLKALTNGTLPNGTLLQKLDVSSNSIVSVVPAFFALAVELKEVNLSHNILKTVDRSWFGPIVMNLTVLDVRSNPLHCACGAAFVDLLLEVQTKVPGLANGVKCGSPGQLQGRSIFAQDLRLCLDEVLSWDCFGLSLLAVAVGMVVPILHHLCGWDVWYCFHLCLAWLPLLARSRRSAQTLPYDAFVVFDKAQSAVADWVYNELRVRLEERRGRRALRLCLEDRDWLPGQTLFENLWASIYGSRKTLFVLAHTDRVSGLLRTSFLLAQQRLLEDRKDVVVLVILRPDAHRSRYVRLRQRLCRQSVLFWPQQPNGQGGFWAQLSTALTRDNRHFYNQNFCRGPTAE
Put plainly: Antagonist activity at mouse TLR9 expressed in HEK293 cells assessed as inhibition of 5'-TCTGACRTTCT-X-TCTTRCAGTCT-3'-induced NF-kappaB activation pretreated for 1 hr in presence of increasing levels of 5'-TCTGACRTTCT-X-TCTTRCAGTCT-3'. Type of assay: functional, cell-based. The method in brief: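 In mouse TLR9-HEK293 cells with SEAP reporter, a fixed 10 µg/mL antagonist was combined with increasing TLR9 agonist concentrations for 18 h. Quanti-Blue SEAP read-out of NF-κB activity.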

For assay [2], the system named is B. The experiment in a line: Inhibition of 5'-TCTGTCRTTCT-X-TCTTRCTGTCT-5'-induced IL6 secretion in MRL/lpr mouse splenic B cells after 24 hrs by ELISA. Type of assay: functional, cell-based. In a few lines: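 Splenic B cells from MRL/lpr mice, purified by B-cell isolation kit (>95% B220+), cultured at 5×10^5 cells/200 μL in RPMI-1640 with 10% FBS and penicillin/streptomycin; stimulated with 1 μg/mL TLR9 agonist with or without antagonist at 0.3, 1 or 3 μg/mL, or antagonist 3 μg/mL alone. Supernatants taken at 24 h; IL-6 by sandwich ELISA.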

Assay [3] relates to Mus musculus. The experiment in a line: Inhibition of 5'-TCTGACRTTCT-X-TCTTRCAGTCT-3'-induced MIG production in C57BL/6 mouse treated 72 hrs before induction at 10 mg/kg, sc. Type of assay: functional. The settings on record: C57BL/6, sc, route subcutaneous. The method in brief: (§1)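 Female C57BL/6 mice (n=3) received antagonist 10 mg/kg sc in the right flank. After 72 h, TLR9 agonist 0.25 mg/kg sc was given in the left flank. Serum was taken 2 h after agonist and cytokines/chemokines were measured by Luminex multiplex assay. Representative of at least three experiments.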

The subject of assay [4] is Mus musculus. Put plainly: Inhibition of 5'-UGCUGUUCUG-X-GUCUUGUCGU-5'-induced IL10 production in C57BL/6 mouse treated 72 hrs before induction at 10 mg/kg, sc. Type of assay: functional. To be noted: C57BL/6, sc, route subcutaneous. In a few lines: (§2)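 Female C57BL/6 mice, 6-8 weeks, n = 3, given antagonist 10 mg/kg sc in the right flank. After 72 h, agonist given sc in the left flank: TLR7/8 RNA agonist at 50 mg/kg or TLR9 agonist at 0.25 mg/kg. Serum collected 2 h after agonist by retro-orbital bleeding; cytokines/chemokines by mouse 20-plex Luminex bead assay.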

The target in assay [5] is T1, Toll-like receptor 9 (Mus musculus). Put plainly: Agonist activity at mouse TLR9 expressed in HEK293 cells assessed as activation of NF-kappaB at 10 ug/mL by SEAP reporter gene assay. Type of assay: functional, cell-based. In a few lines: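 HEK293 cells stably expressing mouse TLR9 were transiently transfected with a SEAP reporter for 6 h. Compounds were added at 10 µg/mL for 18 h. SEAP was read with Quanti-Blue substrate and expressed as fold change in NF-κB activity.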
(Reporter assays use an easily measured gene product as a stand-in for the process of interest.)

Assay [6] concerns Mus musculus. The experiment in a line: Inhibition of 5'-UGCUGUUCUG-X-GUCUUGUCGU-5'-induced KC production in C57BL/6 mouse treated 72 hrs before induction at 10 mg/kg, sc. Type of assay: functional. To be noted: C57BL/6, sc, route subcutaneous. The method in brief: as §2
For assay [7], the target named is T1, Toll-like receptor 9 (Mus musculus). Put plainly: Antagonist activity at mouse TLR9 expressed in HEK293 cells assessed as inhibition of 5'-CTATCTGACGTTCTCTGT-3'-induced NF-kappaB activation by SEAP reporter gene assay. The assay is classed as functional, cell-based. In a few lines:
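Mouse TLR9-HEK293 cells were transfected with a SEAP reporter for 6 h. They were then stimulated for 18 h with agonist (0.25 or 0.5 µg/mL) plus increasing antagonist concentrations or set agonist:antagonist ratios. Quanti-Blue read-out, reported as % NF-κB activity with agonist alone as 100%.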

The subject of assay [8] is Mus musculus. Put plainly: Inhibition of 5'-UGCUGUUCUG-X-GUCUUGUCGU-5'-induced IL6 production in C57BL/6 mouse treated 72 hrs before induction at 10 mg/kg, sc. The assay is classed as functional. To be noted: C57BL/6, sc, route subcutaneous. In a few lines:
as §2

Assay [9] relates to Mus musculus. The experiment in a line: Inhibition of 5'-TCTGACRTTCT-X-TCTTRCAGTCT-3'-induced MCP1 production in C57BL/6 mouse treated 72 hrs before induction at 10 mg/kg, sc. The assay is classed as functional. The settings on record: C57BL/6, sc, route subcutaneous. The method in brief: as §1
The subject of assay [10] is Mus musculus. The experiment in a line: Inhibition of 5'-TCTGACRTTCT-X-TCTTRCAGTCT-3'-induced IL12 production in C57BL/6 mouse treated 72 hrs before induction at 10 mg/kg, sc. Type of assay: functional. To be noted: C57BL/6, sc, route subcutaneous. In a few lines:
as §1

In assay [11] the test system is Mus musculus. Put plainly: Inhibition of 5'-TCTGACRTTCT-X-TCTTRCAGTCT-3'-induced KC production in C57BL/6 mouse treated 72 hrs before induction at 10 mg/kg, sc. Type of assay: functional. The settings on record: C57BL/6, sc, route subcutaneous. In a few lines:
as §1

The target of assay [12] is T1, Toll-like receptor 9 (Mus musculus). Put plainly: Agonist activity at TLR9 in mouse J774 cells assessed as of NF-kappaB activation. The assay is classed as functional, cell-based. In a few lines:
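Murine J774 macrophages grown in DMEM with 10% FBS and plated at 5×10^6 cells/well. Nuclear extracts taken 1 h after agonist addition. NF-κB detected by EMSA on native polyacrylamide gels with autoradiography.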

By inhibition in vivo is commonly meant the drop in the measured response relative to a control, in per cent. Higher therefore signals strong suppression. As to `CO[C@@H]1[C@H](OP(=O)(S)OC[C@H]2O[C@@H](n3ccc(N)nc3=O)C[C@@H]2OP(=O)(S)OC[C@H]2O[C@@H](n3ccc4c(=O)[nH]c(N)nc43)C[C@@H]2OP(=O)(S)OC[C@H]2O[C@@H](n3cc(C)c(=O)[nH]c3=O)C[C@@H]2OP(=O)(S)OC[C@H]2O[C@@H](n3cc(C)c(=O)[nH]c3=O)C[C@@H]2OP(=O)(S)OC[C@H]2O[C@@H](n3ccc(N)nc3=O)C[C@@H]2OP(=O)(S)OC[C@H]2O[C@@H](n3cc(C)c(=O)[nH]c3=O)C[C@@H]2OP(=O)(S)OC[C@H]2O[C@@H](n3ccc(N)nc3=O)C[C@@H]2OP(=O)(S)OC[C@H]2O[C@@H](n3cc(C)c(=O)[nH]c3=O)C[C@@H]2OP(=O)(S)OC[C@H]2O[C@@H](n3cnc4c(=O)[nH]c(N)nc43)C[C@@H]2OP(=O)(S)OC[C@H]2O[C@@H](n3cc(C)c(=O)[nH]c3=O)C[C@@H]2O)[C@@H](COP(=O)(S)O[C@H]2[C@@H](OC)[C@H](n3cnc4c(=O)[nH]c(N)nc43)O[C@@H]2COP(=O)(S)O[C@H]2C[C@H](n3cc(C)c(=O)[nH]c3=O)O[C@@H]2COP(=O)(S)O[C@H]2C[C@H](n3ccc(N)nc3=O)O[C@@H]2COP(=O)(S)O[C@H]2C[C@H](n3cc(C)c(=O)[nH]c3=O)O[C@@H]2COP(=O)(S)O[C@H]2C[C@H](n3cnc4c(N)ncnc43)O[C@@H]2COP(=O)(S)O[C@H]2C[C@H](n3cc(C)c(=O)[nH]c3=O)O[C@@H]2COP(=O)(S)O[C@@H]2C[C@@H](n3ccc(N)nc3=O)O[C@H]2CO)O[C@H]1n1cnc2c(N)ncnc21` (some centres not stated), the outcome in [1], in assay [5] and in [12] was inactive. For the same molecule, in [2], the Activity entry was “Dose-dependent effect”. For the same molecule, the inhibition in vivo at 10 mg/kg in [3], in [4], in assay [6], in [8], in assay [9] and in assay [10] was ≥ 50% each time. Moreover, in assay [11], the inhibition in vivo at 10 mg/kg is ≥ 50%. The result in assay [7] was Active.
